Measured values taken from ChEMBL document CHEMBL4425096, “Synthesis and Biological Evaluation of 4-Anilino-quinazolines and -quinolines as Inhibitors of Breast Cancer Resistance Protein (ABCG2)” (J Med Chem, 2016).

Target: ABCB1 (Homo sapiens, UniProt P08183)
Assay: Inhibition of ABCB1 in human A2780adr cells at 10 uM preincubated for 30 mins before calcein AM addition by calcein AM assay relative to CsA
Format: cell-based
Details: probe calcein AM
How it was run: (§1)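 A2780adr cells (ABCB1-overexpressing, doxorubicin-selected one passage every 10 passages) washed three times in Krebs-HEPES buffer pH 7.0; ~30,000 cells/well with compound dilutions, 30 min at 37 °C, 5% CO2. Calcein AM added (1.25 µM solution), fluorescence (ex 485/em 520 nm) read every 60 s for 60 min at 37 °C. Single-point screen at 10 µM relative to cyclosporine A; IC50 from full curves.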

ABCB1, sequence (P08183 whole entry): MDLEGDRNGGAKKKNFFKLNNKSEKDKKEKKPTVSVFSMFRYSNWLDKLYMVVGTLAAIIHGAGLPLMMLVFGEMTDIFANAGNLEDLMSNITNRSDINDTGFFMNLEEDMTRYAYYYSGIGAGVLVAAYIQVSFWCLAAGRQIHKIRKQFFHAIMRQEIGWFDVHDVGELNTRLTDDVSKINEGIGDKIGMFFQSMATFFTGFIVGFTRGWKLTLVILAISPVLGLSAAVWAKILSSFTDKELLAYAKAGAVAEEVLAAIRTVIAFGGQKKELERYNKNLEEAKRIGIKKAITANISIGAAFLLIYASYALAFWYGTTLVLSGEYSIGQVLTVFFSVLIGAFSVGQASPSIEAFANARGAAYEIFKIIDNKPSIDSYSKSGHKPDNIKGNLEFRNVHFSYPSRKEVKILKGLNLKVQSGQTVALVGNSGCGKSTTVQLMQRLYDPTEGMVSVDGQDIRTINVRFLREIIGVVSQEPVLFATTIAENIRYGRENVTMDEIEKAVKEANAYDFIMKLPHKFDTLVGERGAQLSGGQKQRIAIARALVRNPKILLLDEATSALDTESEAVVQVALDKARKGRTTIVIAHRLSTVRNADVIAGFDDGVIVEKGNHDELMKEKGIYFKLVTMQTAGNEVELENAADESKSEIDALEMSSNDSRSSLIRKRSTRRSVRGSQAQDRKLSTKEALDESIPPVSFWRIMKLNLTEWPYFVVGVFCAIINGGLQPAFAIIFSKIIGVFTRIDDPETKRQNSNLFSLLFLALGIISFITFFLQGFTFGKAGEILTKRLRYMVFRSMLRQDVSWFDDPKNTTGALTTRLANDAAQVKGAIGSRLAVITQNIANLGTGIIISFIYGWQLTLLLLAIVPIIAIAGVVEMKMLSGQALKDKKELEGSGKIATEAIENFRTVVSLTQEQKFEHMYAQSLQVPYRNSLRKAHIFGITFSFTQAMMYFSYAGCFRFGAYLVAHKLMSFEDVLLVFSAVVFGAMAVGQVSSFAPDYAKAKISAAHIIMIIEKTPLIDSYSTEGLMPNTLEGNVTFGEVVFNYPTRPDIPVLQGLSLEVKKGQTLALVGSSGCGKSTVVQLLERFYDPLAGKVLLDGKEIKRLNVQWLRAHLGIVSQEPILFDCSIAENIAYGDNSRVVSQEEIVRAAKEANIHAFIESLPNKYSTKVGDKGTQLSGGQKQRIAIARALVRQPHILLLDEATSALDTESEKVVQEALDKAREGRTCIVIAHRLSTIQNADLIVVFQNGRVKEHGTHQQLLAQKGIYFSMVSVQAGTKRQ

| inhibition at 10 µM | Compound |
| --- | --- |
| > 25% | N#Cc1ccc(Nc2cc(-c3ccccc3)nc3ccccc23)cc1 |
| > 25% | CC(=O)Nc1cccc(Nc2cc(-c3ccccc3)nc3ccccc23)c1 |
| > 25% | COc1ccc(Nc2nc(-c3ccccc3)nc3ccccc23)cc1OC |
| > 25% | CSc1cccc(Nc2cc(-c3ccccc3)nc3ccccc23)c1 |
| > 25% | COc1cccc(Nc2cc(-c3ccccc3)nc3ccccc23)c1 |
| > 25% | Cc1cccc(Nc2nc(-c3ccccc3)nc3ccccc23)c1 |

System: not listed separately
Assay: Intrinsic cytotoxicity against MDCK2 cells over-expressing human ABCG2 incubated for 72 hrs by MTT assay
Format: ADME, cell-based, Canis lupus familiaris, MDCK-II
Details: dog
How it was run: (§2)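 MDCK II cells incubated 72 h with compound dilutions, then MTT added; viability from formazan formation. […] Methanol (≤1.8%) and DMSO (≤1%) vehicle tested alone.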

| Compound | GI50 at 72 h |
| --- | --- |
| CC(=O)Nc1cccc(Nc2nc(-c3ccccc3)nc3ccccc23)c1 | 12900 nM |
| Oc1ccc(Nc2nc(-c3ccccc3)nc3ccccc23)cc1 | 12200 nM |
| COc1ccc(Nc2nc(-c3ccccc3)nc3ccccc23)cc1OC | 22500 nM |
| Fc1ccc(Nc2nc(-c3ccccc3)nc3ccccc23)cc1 | 29000 nM |
| COc1ccc2c3c([nH]c2c1)[C@H](CC(C)C)N1C(=O)[C@H](CCC(=O)OC(C)(C)C)NC(=O)[C@@H]1C3 | 11100 nM |
| N#Cc1ccc(Nc2nc(-c3ccccc3)nc3ccccc23)cc1 | 7960 nM |
| Ic1cccc(Nc2nc(-c3ccccc3)nc3ccccc23)c1 | 4750 nM |
| Fc1cccc(Nc2nc(-c3ccccc3)nc3ccccc23)c1 | 17200 nM |
| Clc1ccc(Nc2nc(-c3ccccc3)nc3ccccc23)cc1 | 6750 nM |
| O=[N+]([O-])c1cc(Nc2nc(-c3ccccc3)nc3ccccc23)ccc1O | 52400 nM |
| Ic1ccc(Nc2nc(-c3ccccc3)nc3ccccc23)cc1 | 9250 nM |
| Cc1cccc(Nc2nc(-c3ccccc3)nc3ccccc23)c1 | 12800 nM |

Target: T1, Broad substrate specificity ATP-binding cassette transporter ABCG2 (Homo sapiens, UniProt Q9UNQ0)
T1 sequence (Q9UNQ0 whole entry): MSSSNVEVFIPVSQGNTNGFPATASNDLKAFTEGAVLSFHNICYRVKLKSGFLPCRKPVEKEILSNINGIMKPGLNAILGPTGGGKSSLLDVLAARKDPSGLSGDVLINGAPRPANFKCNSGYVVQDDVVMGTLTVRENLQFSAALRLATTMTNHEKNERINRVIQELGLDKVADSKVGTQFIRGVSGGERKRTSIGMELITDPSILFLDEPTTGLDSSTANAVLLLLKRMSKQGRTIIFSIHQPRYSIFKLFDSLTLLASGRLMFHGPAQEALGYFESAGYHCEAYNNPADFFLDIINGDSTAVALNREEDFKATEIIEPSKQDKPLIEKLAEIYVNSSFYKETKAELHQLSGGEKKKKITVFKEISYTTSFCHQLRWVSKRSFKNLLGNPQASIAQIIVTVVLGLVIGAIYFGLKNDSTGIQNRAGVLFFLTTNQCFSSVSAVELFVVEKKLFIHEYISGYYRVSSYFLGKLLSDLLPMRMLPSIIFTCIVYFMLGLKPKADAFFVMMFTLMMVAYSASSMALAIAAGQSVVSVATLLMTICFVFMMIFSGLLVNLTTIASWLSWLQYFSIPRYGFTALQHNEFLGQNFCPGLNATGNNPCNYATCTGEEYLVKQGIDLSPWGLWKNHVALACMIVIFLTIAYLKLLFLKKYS
Assay: Inhibition of c-terminal GFP-tagged human ABCG2 expressed in MDCK2 cells preincubated for 30 mins before Pheophorbide A addition by Pheophorbide A assay
Format: cell-based
Details: not given

| IC50 | Compound |
| --- | --- |
| 741 nM | O=C(Nc1ccccc1C(=O)Nc1ccc(CCN2CCc3ccccc3C2)cc1)c1cnc2ccccc2c1 |
| 224 nM | CC(=O)Nc1cccc(Nc2nc(-c3ccccc3)nc3ccccc23)c1 |
| 304 nM | Oc1ccc(Nc2nc(-c3ccccc3)nc3ccccc23)cc1 |
| 513 nM | C#Cc1cccc(Nc2nc(-c3ccccc3)nc3ccccc23)c1 |
| 84.5 nM | N#Cc1ccc(Nc2nc(-c3ccccc3)nc3ccccc23)cc1 |
| 405 nM | Fc1cccc(Nc2nc(-c3ccccc3)nc3ccccc23)c1 |
| 113 nM | O=[N+]([O-])c1cc(Nc2nc(-c3ccccc3)nc3ccccc23)ccc1O |
| 202 nM | COc1cc(Nc2nc(-c3ccccc3)nc3ccccc23)ccc1Br |
| 689 nM | COc1ccc(Nc2nc(-c3ccccc3)nc3ccccc23)cc1F |

System: not listed separately
Assay: Intrinsic cytotoxicity against parental MDCK2 cells incubated for 72 hrs by MTT assay
Format: cell-based, Canis lupus familiaris, MDCK-II
Details: dog
How it was run: as §2

| Compound | GI50 at 72 h |
| --- | --- |
| CC(=O)Nc1cccc(Nc2nc(-c3ccccc3)nc3ccccc23)c1 | 30900 nM |
| Oc1ccc(Nc2nc(-c3ccccc3)nc3ccccc23)cc1 | 26900 nM |
| COc1ccc(Nc2nc(-c3ccccc3)nc3ccccc23)cc1OC | 17000 nM |
| Fc1ccc(Nc2nc(-c3ccccc3)nc3ccccc23)cc1 | 25600 nM |
| COc1ccc2c3c([nH]c2c1)[C@H](CC(C)C)N1C(=O)[C@H](CCC(=O)OC(C)(C)C)NC(=O)[C@@H]1C3 | 10900 nM |
| N#Cc1ccc(Nc2nc(-c3ccccc3)nc3ccccc23)cc1 | 16600 nM |
| Ic1cccc(Nc2nc(-c3ccccc3)nc3ccccc23)c1 | 16600 nM |
| Fc1cccc(Nc2nc(-c3ccccc3)nc3ccccc23)c1 | 27500 nM |
| Clc1ccc(Nc2nc(-c3ccccc3)nc3ccccc23)cc1 | 14800 nM |
| O=[N+]([O-])c1cc(Nc2nc(-c3ccccc3)nc3ccccc23)ccc1O | 152000 nM |
| Ic1ccc(Nc2nc(-c3ccccc3)nc3ccccc23)cc1 | 8850 nM |
| Cc1cccc(Nc2nc(-c3ccccc3)nc3ccccc23)c1 | 24000 nM |

Target: ABCC1 (Homo sapiens, UniProt P33527)
Assay: Inhibition of ABCC1 in human H69AR cells at 10 uM preincubated for 30 mins before calcein AM addition by calcein AM assay relative to CsA
Format: cell-based
Details: probe calcein AM
How it was run: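 H69AR cells (ABCC1-overexpressing) washed in Krebs-HEPES buffer pH 7.0; ~30,000 cells/well preincubated with compound 30 min at 37 °C, 5% CO2. Then 1.25 µM calcein AM solution added, fluorescence at ex 485/em 520 nm every 60 s for 60 min at 37 °C. Screened at 10 µM; activity expressed relative to cyclosporine A.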

ABCC1, sequence (P33527 whole entry): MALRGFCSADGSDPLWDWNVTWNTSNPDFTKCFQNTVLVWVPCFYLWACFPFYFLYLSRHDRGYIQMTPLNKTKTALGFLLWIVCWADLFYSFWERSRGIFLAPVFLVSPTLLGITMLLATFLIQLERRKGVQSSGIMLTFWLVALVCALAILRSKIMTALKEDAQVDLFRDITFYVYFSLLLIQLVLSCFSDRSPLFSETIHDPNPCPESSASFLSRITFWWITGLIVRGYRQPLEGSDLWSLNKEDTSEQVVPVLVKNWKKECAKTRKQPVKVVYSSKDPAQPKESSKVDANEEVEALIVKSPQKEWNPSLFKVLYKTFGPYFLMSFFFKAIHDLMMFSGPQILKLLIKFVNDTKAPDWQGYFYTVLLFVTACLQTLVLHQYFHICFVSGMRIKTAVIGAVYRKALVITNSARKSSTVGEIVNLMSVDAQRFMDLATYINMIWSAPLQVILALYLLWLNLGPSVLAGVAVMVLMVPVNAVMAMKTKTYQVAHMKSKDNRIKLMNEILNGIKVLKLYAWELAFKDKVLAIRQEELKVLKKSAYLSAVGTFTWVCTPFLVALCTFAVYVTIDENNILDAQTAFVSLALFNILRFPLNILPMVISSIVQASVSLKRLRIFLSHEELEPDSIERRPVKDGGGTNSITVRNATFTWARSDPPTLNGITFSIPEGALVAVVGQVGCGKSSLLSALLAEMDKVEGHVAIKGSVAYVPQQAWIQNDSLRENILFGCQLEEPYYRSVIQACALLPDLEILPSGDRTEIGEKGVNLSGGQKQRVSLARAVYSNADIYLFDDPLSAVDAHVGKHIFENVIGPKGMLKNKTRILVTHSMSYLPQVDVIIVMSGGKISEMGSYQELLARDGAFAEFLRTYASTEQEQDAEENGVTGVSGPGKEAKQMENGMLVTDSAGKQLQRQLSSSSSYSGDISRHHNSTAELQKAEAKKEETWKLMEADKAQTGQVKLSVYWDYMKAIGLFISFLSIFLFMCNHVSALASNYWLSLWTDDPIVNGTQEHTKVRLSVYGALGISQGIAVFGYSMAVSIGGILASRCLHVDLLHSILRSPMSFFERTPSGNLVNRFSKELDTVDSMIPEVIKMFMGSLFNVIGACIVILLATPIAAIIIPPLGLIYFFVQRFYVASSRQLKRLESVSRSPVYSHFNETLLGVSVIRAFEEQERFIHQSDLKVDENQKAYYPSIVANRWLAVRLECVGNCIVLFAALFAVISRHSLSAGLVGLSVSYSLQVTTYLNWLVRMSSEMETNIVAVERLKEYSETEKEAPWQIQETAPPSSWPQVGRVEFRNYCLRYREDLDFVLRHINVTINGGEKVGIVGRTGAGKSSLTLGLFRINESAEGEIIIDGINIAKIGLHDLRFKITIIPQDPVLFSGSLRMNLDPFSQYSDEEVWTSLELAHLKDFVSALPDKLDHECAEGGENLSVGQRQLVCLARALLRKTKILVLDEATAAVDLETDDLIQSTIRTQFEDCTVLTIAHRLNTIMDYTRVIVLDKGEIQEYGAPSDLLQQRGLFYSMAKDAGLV

| inhibition at 10 µM | Compound |
| --- | --- |
| > 25% | CC(=O)Nc1cccc(Nc2cc(-c3ccccc3)nc3ccccc23)c1 |
| > 25% | COC(=O)c1ccc(Nc2nc(-c3ccccc3)nc3ccccc23)cc1 |
| > 25% | CSc1cccc(Nc2cc(-c3ccccc3)nc3ccccc23)c1 |
| > 25% | CSc1cccc(Nc2nc(-c3ccccc3)nc3ccccc23)c1 |
| > 25% | O=C(O)c1ccc(Nc2nc(-c3ccccc3)nc3ccccc23)cc1 |

System: ABCG2
Assay: Therapeutic index, ratio of GI50 for intrinsic cytotoxicity against MDCK2 cells over-expressing human ABCG2 top IC50 for inhibition of c-terminal GFP-tagged human ABCG2 expressed in MDCK2 cells relative to Ko143
Format: toxicity, cell-based
Details: dog, read-out: TI

| Compound | selectivity ratio |
| --- | --- |
| O=[N+]([O-])c1cc(Nc2nc(-c3ccccc3)nc3ccccc23)ccc1O | 13 |

Target: ATP-dependent translocase ABCB1 (Homo sapiens, UniProt P08183)
Assay: Inhibition of ABCB1 in human A2780adr cells preincubated for 30 mins before calcein AM addition by calcein AM assay
Format: cell-based
Details: not given
How it was run: as §1

ATP-dependent translocase ABCB1, sequence (P08183 whole entry): as the sequence (P08183 whole entry) above

| IC50 | Compound |
| --- | --- |
| 4740 nM | N#Cc1ccc(Nc2cc(-c3ccccc3)nc3ccccc23)cc1 |
| 660 nM | CC(=O)Nc1cccc(Nc2cc(-c3ccccc3)nc3ccccc23)c1 |
| 1860 nM | COc1ccc(Nc2nc(-c3ccccc3)nc3ccccc23)cc1OC |
| 1420 nM | CSc1cccc(Nc2cc(-c3ccccc3)nc3ccccc23)c1 |
| 2780 nM | COc1cccc(Nc2cc(-c3ccccc3)nc3ccccc23)c1 |
| 3000 nM | Cc1cccc(Nc2nc(-c3ccccc3)nc3ccccc23)c1 |

System: ABCG2
Assay: Therapeutic index, ratio of GI50 for intrinsic cytotoxicity against MDCK2 cells over-expressing human ABCG2 top IC50 for inhibition of c-terminal GFP-tagged human ABCG2 expressed in MDCK2 cells
Format: toxicity, cell-based
Details: dog, read-out: RatioGI50
How it was run: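 Ratio of MTT GI50 (72 h, MDCK II) to IC50 from the Hoechst 33342 accumulation assay.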

| Compound | selectivity ratio |
| --- | --- |
| CC(=O)Nc1cccc(Nc2nc(-c3ccccc3)nc3ccccc23)c1 | 46.4 |
| Oc1ccc(Nc2nc(-c3ccccc3)nc3ccccc23)cc1 | 59.8 |
| COc1ccc(Nc2nc(-c3ccccc3)nc3ccccc23)cc1OC | 148 |
| Fc1ccc(Nc2nc(-c3ccccc3)nc3ccccc23)cc1 | 27.4 |
| N#Cc1ccc(Nc2nc(-c3ccccc3)nc3ccccc23)cc1 | 113 |
| Fc1cccc(Nc2nc(-c3ccccc3)nc3ccccc23)c1 | 48.5 |
| Clc1ccc(Nc2nc(-c3ccccc3)nc3ccccc23)cc1 | 8.13 |
| O=[N+]([O-])c1cc(Nc2nc(-c3ccccc3)nc3ccccc23)ccc1O | 655 |
| Ic1ccc(Nc2nc(-c3ccccc3)nc3ccccc23)cc1 | 15.1 |
| Cc1cccc(Nc2nc(-c3ccccc3)nc3ccccc23)c1 | 11.1 |

Target: T1, Broad substrate specificity ATP-binding cassette transporter ABCG2
Assay: Inhibition of c-terminal GFP-tagged human ABCG2 expressed in MDCK2 cells preincubated for 30 mins before Hoechst 33342 addition by Hoechst 33342 accumulation assay
Format: cell-based
Details: not given
How it was run: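 MDCK II cells transfected with human ABCG2 fused C-terminally to GFP, washed in Krebs-HEPES buffer pH 7.0; ~30,000 cells/well, compound 30 min at 37 °C. 6 µM Hoechst 33342 solution added, fluorescence (ex 355/em 460 nm) every 60 s to 120 min. Final methanol ≤5%, DMSO ≤0.1%.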

| IC50 | Compound |
| --- | --- |
| 846 nM | N#Cc1ccc(Nc2cc(-c3ccccc3)nc3ccccc23)cc1 |
| 1630 nM | CC(=O)Nc1cccc(Nc2cc(-c3ccccc3)nc3ccccc23)c1 |
| 704 nM | O=C(Nc1ccccc1C(=O)Nc1ccc(CCN2CCc3ccccc3C2)cc1)c1cnc2ccccc2c1 |
| 278 nM | CC(=O)Nc1cccc(Nc2nc(-c3ccccc3)nc3ccccc23)c1 |
| 1070 nM | CC(C)(C)c1cccc(Nc2nc(-c3ccccc3)nc3ccccc23)c1 |
| 204 nM | Oc1ccc(Nc2nc(-c3ccccc3)nc3ccccc23)cc1 |
| 152 nM | COc1ccc(Nc2nc(-c3ccccc3)nc3ccccc23)cc1OC |
| 944 nM | COC(=O)c1ccc(Nc2nc(-c3ccccc3)nc3ccccc23)cc1 |
| 1060 nM | Fc1ccc(Nc2nc(-c3ccccc3)nc3ccccc23)cc1 |
| 672 nM | C#Cc1cccc(Nc2nc(-c3ccccc3)nc3ccccc23)c1 |
| 1900 nM | CSc1cccc(Nc2cc(-c3ccccc3)nc3ccccc23)c1 |
| 69.9 nM | N#Cc1ccc(Nc2nc(-c3ccccc3)nc3ccccc23)cc1 |
| 791 nM | Ic1cccc(Nc2nc(-c3ccccc3)nc3ccccc23)c1 |
| 355 nM | Fc1cccc(Nc2nc(-c3ccccc3)nc3ccccc23)c1 |
| 830 nM | Clc1ccc(Nc2nc(-c3ccccc3)nc3ccccc23)cc1 |
| 80 nM | O=[N+]([O-])c1cc(Nc2nc(-c3ccccc3)nc3ccccc23)ccc1O |
| 951 nM | COc1cccc(Nc2cc(-c3ccccc3)nc3ccccc23)c1 |
| 1480 nM | Cc1ccc(Nc2nc(-c3ccccc3)nc3ccccc23)cc1 |
| 2130 nM | Fc1cccc(Nc2cc(-c3ccccc3)nc3ccccc23)c1 |
| 1190 nM | CSc1cccc(Nc2nc(-c3ccccc3)nc3ccccc23)c1 |
| 6380 nM | O=C(O)c1ccc(Nc2nc(-c3ccccc3)nc3ccccc23)cc1 |
| 1460 nM | Cc1cc(Nc2nc(-c3ccccc3)nc3ccccc23)ccc1I |
| 5650 nM | CC(C)(C)OC(=O)c1ccc(Nc2nc(-c3ccccc3)nc3ccccc23)cc1 |
| 289 nM | COc1cc(Nc2nc(-c3ccccc3)nc3ccccc23)ccc1Br |
| 612 nM | Ic1ccc(Nc2nc(-c3ccccc3)nc3ccccc23)cc1 |
| 872 nM | COc1ccc(Nc2nc(-c3ccccc3)nc3ccccc23)cc1F |
| 1150 nM | Cc1cccc(Nc2nc(-c3ccccc3)nc3ccccc23)c1 |
| 1060 nM | CC(C)(C)c1ccc(Nc2nc(-c3ccccc3)nc3ccccc23)cc1 |

| Compound | IC50 |
| --- | --- |
| O=S(=O)(F)c1ccc(Nc2nc(-c3ccccc3)nc3ccccc23)cc1 | 556 nM |
